Values after ≈ are worked out from the molar mass of the structure shown.
tested on: Bacillus subtilis; experiment: Antibacterial activity against Bacillus subtilis NCIM 2063 after 18 hrs by disc diffusion method; type: functional; conditions: not given
In short: (§1)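 Modified Kirby-Bauer disc diffusion. Plates inoculated with spore suspension (about 6 × 10⁴ spores mL^-1). Sterile 6 mm paper discs carried test samples at 10 mg mL^-1; ciprofloxacin disc as reference, DMF disc as negative control. Plates held 18 h at 37 °C. Inhibition zone diameters (mm) averaged over triplicate sets.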

Going from `COC(=O)[C@H](Cc1cnc[nH]1)NC(=O)c1cc(I)c(-c2nc3cc(C)c(C)cc3[nH]2)c(I)c1` to `COC(=O)[C@H](C)NC(=O)[C@@H](NC(=O)[C@H](C)NC(=O)c1cc(-c2nc3cc(C)c(C)cc3[nH]2)ccc1O)C(C)C`, the “inhibition zone (IZ)” value falls from 16 mm to 13 mm.

tested on: Staphylococcus aureus; experiment: Antibacterial activity against Staphylococcus aureus NCIM 2079 after 18 hrs by disc diffusion method; type: functional; conditions: not given; in short: as §1

Compared with `COC(=O)[C@H](Cc1cnc[nH]1)NC(=O)c1cc(I)c(-c2nc3cc(C)c(C)cc3[nH]2)c(I)c1`, `COC(=O)[C@H](C)NC(=O)[C@@H](NC(=O)[C@H](C)NC(=O)c1cc(-c2nc3cc(C)c(C)cc3[nH]2)ccc1O)C(C)C` is lower in “inhibition zone (IZ)” value: 12 mm for the first, 9 mm for the second.

tested on: Pseudomonas aeruginosa; experiment: Antibacterial activity against Pseudomonas aeruginosa NCIM 2034 after 18 hrs by disc diffusion method; type: functional; conditions: not given; in short: as §1

Going from `COC(=O)[C@H](Cc1cnc[nH]1)NC(=O)c1cc(I)c(-c2nc3cc(C)c(C)cc3[nH]2)c(I)c1` to `COC(=O)[C@H](C)NC(=O)[C@@H](NC(=O)[C@H](C)NC(=O)c1cc(-c2nc3cc(C)c(C)cc3[nH]2)ccc1O)C(C)C`, the “inhibition zone (IZ)” value falls from 24 mm to 19 mm.

tested on: Escherichia coli; experiment: Antibacterial activity against Escherichia coli NCIM 2065 after 18 hrs by disc diffusion method; type: functional; conditions: not given; in short: as §1

Compared with `COC(=O)[C@H](Cc1cnc[nH]1)NC(=O)c1cc(I)c(-c2nc3cc(C)c(C)cc3[nH]2)c(I)c1`, `COC(=O)[C@H](C)NC(=O)[C@@H](NC(=O)[C@H](C)NC(=O)c1cc(-c2nc3cc(C)c(C)cc3[nH]2)ccc1O)C(C)C` is lower in “inhibition zone (IZ)” value: 18 mm for the first, 16 mm for the second.

tested on: Candida albicans; experiment: Antifungal activity against Candida albicans MUCC 29 after 48 hrs by disc diffusion method; type: functional; conditions: not given
In short: (§2)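 Agar well diffusion on plates inoculated with spore suspension in normal saline from cultures on Sabouraud's broth. Wells punched and loaded with test samples or griseofulvin at 10 mg mL^-1, with DMSO as negative control. Incubated 48 h at 37 °C.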

`COC(=O)[C@H](Cc1cnc[nH]1)NC(=O)c1cc(I)c(-c2nc3cc(C)c(C)cc3[nH]2)c(I)c1` and `COC(=O)[C@H](C)NC(=O)[C@@H](NC(=O)[C@H](C)NC(=O)c1cc(-c2nc3cc(C)c(C)cc3[nH]2)ccc1O)C(C)C` are the same in “inhibition zone (IZ)” value: 18 mm for the first, 18 mm for the second.

tested on: Microsporum audouinii; experiment: Antifungal activity against Microsporum audouinii MUCC 545 after 48 hrs by disc diffusion method; type: functional; conditions: not given; in short: as §2

Going from `COC(=O)[C@H](Cc1cnc[nH]1)NC(=O)c1cc(I)c(-c2nc3cc(C)c(C)cc3[nH]2)c(I)c1` to `COC(=O)[C@H](C)NC(=O)[C@@H](NC(=O)[C@H](C)NC(=O)c1cc(-c2nc3cc(C)c(C)cc3[nH]2)ccc1O)C(C)C`, the “inhibition zone (IZ)” value falls from 11 mm to 10 mm.

tested on: Trichophyton benhamiae; experiment: Antifungal activity against Trichophyton mentagrophytes MUCC 665 after 48 hrs by disc diffusion method; type: functional, Arthroderma benhamiae; conditions: not given; in short: as §2

First: COC(=O)[C@H](Cc1cnc[nH]1)NC(=O)c1cc(I)c(-c2nc3cc(C)c(C)cc3[nH]2)c(I)c1
Second: COC(=O)[C@H](C)NC(=O)[C@@H](NC(=O)[C@H](C)NC(=O)c1cc(-c2nc3cc(C)c(C)cc3[nH]2)ccc1O)C(C)C
The “inhibition zone (IZ)” value of the first is lower: 12 mm for the first, 14 mm for the second.

tested on: Aspergillus niger; experiment: Antifungal activity against Aspergillus niger MUCC 177 after 48 hrs by disc diffusion method; type: functional; conditions: not given; in short: as §2

Compared with `COC(=O)[C@H](Cc1cnc[nH]1)NC(=O)c1cc(I)c(-c2nc3cc(C)c(C)cc3[nH]2)c(I)c1`, `COC(=O)[C@H](C)NC(=O)[C@@H](NC(=O)[C@H](C)NC(=O)c1cc(-c2nc3cc(C)c(C)cc3[nH]2)ccc1O)C(C)C` is higher in “inhibition zone (IZ)” value: 14 mm for the first, 16 mm for the second.

tested on: Bacillus subtilis; experiment: Antibacterial activity against Bacillus subtilis NCIM 2063 after 18 hrs by tube dilution method; type: functional; conditions: NCIM 2063, 18 h
In short: (§3)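 Tube dilution MIC. Stock diluted in sterile broth to seven concentrations from 200 to 3.1 […]. Each tube inoculated with one loopful of test bacterium and incubated 18 h at 37 °C. MIC read from presence or absence of growth.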

`COC(=O)[C@H](Cc1cnc[nH]1)NC(=O)c1cc(I)c(-c2nc3cc(C)c(C)cc3[nH]2)c(I)c1` and `COC(=O)[C@H](C)NC(=O)[C@@H](NC(=O)[C@H](C)NC(=O)c1cc(-c2nc3cc(C)c(C)cc3[nH]2)ccc1O)C(C)C` are the same in MIC: 6 µg/mL (≈ 8.97 µM) for the first, 6 µg/mL (≈ 11.2 µM) for the second.

tested on: Staphylococcus aureus; experiment: Antibacterial activity against Staphylococcus aureus NCIM 2079 after 18 hrs by tube dilution method; type: functional; conditions: NCIM 2079, 18 h; in short: as §3

Compared with `COC(=O)[C@H](Cc1cnc[nH]1)NC(=O)c1cc(I)c(-c2nc3cc(C)c(C)cc3[nH]2)c(I)c1`, `COC(=O)[C@H](C)NC(=O)[C@@H](NC(=O)[C@H](C)NC(=O)c1cc(-c2nc3cc(C)c(C)cc3[nH]2)ccc1O)C(C)C` is 2-fold higher in MIC: 12.5 µg/mL (≈ 18.7 µM) for the first, 25 µg/mL (≈ 46.5 µM) for the second.

tested on: Pseudomonas aeruginosa; experiment: Antibacterial activity against Pseudomonas aeruginosa NCIM 2034 after 18 hrs by tube dilution method; type: functional; conditions: NCIM 2034, 18 h; in short: as §3

`COC(=O)[C@H](Cc1cnc[nH]1)NC(=O)c1cc(I)c(-c2nc3cc(C)c(C)cc3[nH]2)c(I)c1` and `COC(=O)[C@H](C)NC(=O)[C@@H](NC(=O)[C@H](C)NC(=O)c1cc(-c2nc3cc(C)c(C)cc3[nH]2)ccc1O)C(C)C` are the same in MIC: 6 µg/mL (≈ 8.97 µM) for the first, 6 µg/mL (≈ 11.2 µM) for the second.

tested on: Escherichia coli; experiment: Antibacterial activity against Escherichia coli NCIM 2065 after 18 hrs by tube dilution method; type: functional; conditions: NCIM 2065, 18 h

First: COC(=O)[C@H](Cc1cnc[nH]1)NC(=O)c1cc(I)c(-c2nc3cc(C)c(C)cc3[nH]2)c(I)c1
Second: COC(=O)[C@H](C)NC(=O)[C@@H](NC(=O)[C@H](C)NC(=O)c1cc(-c2nc3cc(C)c(C)cc3[nH]2)ccc1O)C(C)C
The MIC of the first is 2-fold lower: 12.5 µg/mL (≈ 18.7 µM) for the first, 25 µg/mL (≈ 46.5 µM) for the second.

tested on: Candida albicans; experiment: Antifungal activity against Candida albicans MUCC 29 after 48 hrs by tube dilution method; type: functional; conditions: not given
In short: (§4)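 Tube dilution MIC as for bacteria (seven concentrations, 200–3.1 […]), with DMSO in place of DMF. Tubes inoculated with fungal culture and incubated 48 h at 37 °C. MIC read from presence or absence of growth.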

`COC(=O)[C@H](Cc1cnc[nH]1)NC(=O)c1cc(I)c(-c2nc3cc(C)c(C)cc3[nH]2)c(I)c1` and `COC(=O)[C@H](C)NC(=O)[C@@H](NC(=O)[C@H](C)NC(=O)c1cc(-c2nc3cc(C)c(C)cc3[nH]2)ccc1O)C(C)C` are the same in MIC: 6 µg/mL (≈ 8.97 µM) for the first, 6 µg/mL (≈ 11.2 µM) for the second.

tested on: Microsporum audouinii; experiment: Antifungal activity against Microsporum audouinii MUCC 545 after 48 hrs by tube dilution method; type: functional; conditions: not given; in short: as §4

Compared with `COC(=O)[C@H](Cc1cnc[nH]1)NC(=O)c1cc(I)c(-c2nc3cc(C)c(C)cc3[nH]2)c(I)c1`, `COC(=O)[C@H](C)NC(=O)[C@@H](NC(=O)[C@H](C)NC(=O)c1cc(-c2nc3cc(C)c(C)cc3[nH]2)ccc1O)C(C)C` is 4.2-fold lower in MIC: 25 µg/mL (≈ 37.4 µM) for the first, 6 µg/mL (≈ 11.2 µM) for the second.

tested on: Trichophyton benhamiae; experiment: Antifungal activity against Trichophyton mentagrophytes MUCC 665 after 48 hrs by tube dilution method; type: functional, Arthroderma benhamiae; conditions: not given; in short: as §4

Going from `COC(=O)[C@H](Cc1cnc[nH]1)NC(=O)c1cc(I)c(-c2nc3cc(C)c(C)cc3[nH]2)c(I)c1` to `COC(=O)[C@H](C)NC(=O)[C@@H](NC(=O)[C@H](C)NC(=O)c1cc(-c2nc3cc(C)c(C)cc3[nH]2)ccc1O)C(C)C`, the MIC falls from 12.5 µg/mL (≈ 18.7 µM) to 6 µg/mL (≈ 11.2 µM) (2.1-fold).

tested on: Eudrilus; experiment: Anthelmintic activity against Eudrilus sp. assessed as mean paralyzing time; type: functional; conditions: not given
In short: (§5)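 Earthworms exposed to test suspensions at 2 mg mL^-1 (0.2% w/v), made by triturating compound with Tween 80 (0.5%) and distilled water, then mechanically stirred 30 min. Mebendazole suspension prepared alike as reference. Paralysis and death times recorded; death confirmed by no movement in 50 °C water. Means from triplicate sets.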

`COC(=O)[C@H](Cc1cnc[nH]1)NC(=O)c1cc(I)c(-c2nc3cc(C)c(C)cc3[nH]2)c(I)c1` and `COC(=O)[C@H](C)NC(=O)[C@@H](NC(=O)[C@H](C)NC(=O)c1cc(-c2nc3cc(C)c(C)cc3[nH]2)ccc1O)C(C)C` are within 1.5-fold of each other in Time: 34.34 min for the first, 25.55 min for the second.

tested on: Eudrilus; experiment: Anthelmintic activity against Eudrilus sp. assessed as mean death time; type: functional; conditions: not given
In short: (§6)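 Earthworms exposed to test suspensions at 2 mg mL−1, prepared by triturating compound with Tween 80 (0.5%) and distilled water, stirring 30 min, then diluting to 0.2% w/v. Mebendazole suspension was made the same way. Death was confirmed by moving worms into 50 °C warm water and looking for movement. Mean death time (min) taken from triplicate sets.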

`COC(=O)[C@H](Cc1cnc[nH]1)NC(=O)c1cc(I)c(-c2nc3cc(C)c(C)cc3[nH]2)c(I)c1` and `COC(=O)[C@H](C)NC(=O)[C@@H](NC(=O)[C@H](C)NC(=O)c1cc(-c2nc3cc(C)c(C)cc3[nH]2)ccc1O)C(C)C` are within 1.5-fold of each other in Time: 46.3 min for the first, 36.23 min for the second.

tested on: not listed separately; experiment: Anthelmintic activity against Megascoplex konkanensis ICARBC 211 assessed as mean paralyzing time; type: functional; conditions: not given; in short: as §5

`COC(=O)[C@H](Cc1cnc[nH]1)NC(=O)c1cc(I)c(-c2nc3cc(C)c(C)cc3[nH]2)c(I)c1` and `COC(=O)[C@H](C)NC(=O)[C@@H](NC(=O)[C@H](C)NC(=O)c1cc(-c2nc3cc(C)c(C)cc3[nH]2)ccc1O)C(C)C` are within 1.5-fold of each other in TIME: 0.488 h for the first, 0.426 h for the second.

tested on: not listed separately; experiment: Anthelmintic activity against Megascoplex konkanensis ICARBC 211 assessed as mean death time; type: functional; conditions: not given; in short: as §5

`COC(=O)[C@H](Cc1cnc[nH]1)NC(=O)c1cc(I)c(-c2nc3cc(C)c(C)cc3[nH]2)c(I)c1` and `COC(=O)[C@H](C)NC(=O)[C@@H](NC(=O)[C@H](C)NC(=O)c1cc(-c2nc3cc(C)c(C)cc3[nH]2)ccc1O)C(C)C` are within 1.5-fold of each other in TIME: 0.758 h for the first, 0.578 h for the second.

tested on: Pontoscolex corethrurus; experiment: Anthelmintic activity against Pontoscolex corethrurus ICARBC 408 assessed as mean paralyzing time; type: functional; conditions: not given; in short: as §5

`COC(=O)[C@H](Cc1cnc[nH]1)NC(=O)c1cc(I)c(-c2nc3cc(C)c(C)cc3[nH]2)c(I)c1` and `COC(=O)[C@H](C)NC(=O)[C@@H](NC(=O)[C@H](C)NC(=O)c1cc(-c2nc3cc(C)c(C)cc3[nH]2)ccc1O)C(C)C` are within 1.5-fold of each other in Time: 34.14 min for the first, 29.89 min for the second.

tested on: Pontoscolex corethrurus; experiment: Anthelmintic activity against Pontoscolex corethrurus ICARBC 408 assessed as mean death time; type: functional; conditions: not given; in short: as §6

`COC(=O)[C@H](Cc1cnc[nH]1)NC(=O)c1cc(I)c(-c2nc3cc(C)c(C)cc3[nH]2)c(I)c1` and `COC(=O)[C@H](C)NC(=O)[C@@H](NC(=O)[C@H](C)NC(=O)c1cc(-c2nc3cc(C)c(C)cc3[nH]2)ccc1O)C(C)C` are within 1.5-fold of each other in Time: 47.82 min for the first, 41.79 min for the second.
